Compound activity (PubChem BioAssay)
CHOP inhibitor = inhibitors of CHOP induction in ER stress response; CHO-K1 CHOP-promoter luciferase, tunicamycin-induced, 15-18 h; inhibition, % at 10 µM; hit rate 3.8% among 220,000; AID 2732;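 active = compounds that reduced the stress-induced luciferase reporter signal by more than about 70% of percent inhibition, limit read from the data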
697 NFkB inh = inhibitors of the PMA/ionomycin-induced NF-kB reporter in 697 B cells; 697 B-cell NF-kB luciferase reporter, 16 h; hit rate 0.33% among 330,000; AID 435022; inhibition, % at 4 µM; in the data active = inhibition above about 35%
Jurkat NFkB inh = lowers PMA/ionomycin-induced NF-kB signal in Jurkat cells. PMA/ionomycin-induced NF-kB luciferase reporter, luminescence. inhibition, % at 4 µM. hit rate 0.53% among 330,000; in the data active = inhibition above about 50%
XBP1 UPR activ = activators of adaptive arm of unfolded protein response (XBP1). hit rate 0.33% among 330,000. CHO-XBP1 luciferase reporter, IRE1-XBP1 UPR activation, luminescence; percent of tunicamycin response, DMSO as zero. activation, % at 20 µM;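 active = versus positive control, 20 µM dose yields 30% or more activation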
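Material: CHO-XBP1 cells stably carrying IRE1-XBP1-driven luciferase reporter | Medium: F12 with 10% serum | Compound dosing: 20 µM single concentration, DMSO 1% | Incubation: Overnight seeding at 37 °C, 6 h compound treatment at 37 °C | Detection: Steady-Glo luminescence read | Read-out basis: % activation of reporter signal versus tunicamycin and DMSO controls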
CHOP UPR activ = apoptotic UPR (CHOP) activation | CHO-CHOP luciferase reporter, luminescence; percent of tunicamycin response over DMSO baseline | activation, % at 10 µM | hit rate 0.34% among 330,000 | AID 449763;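 active = at 10 µM dose, activation of 40% or more, normalized to positive control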
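Dosing – one dose, 10 µM in 0.5% DMSO · System – CHO-CHOP cells, stable luciferase reporter of PERK-eIF2a-CHOP signalling · Input – 500 cells/well · Control set – tunicamycin 10 µg/mL final as positive, DMSO-only wells as negative · Timing – 6 h compound treatment, 37 °C · Measure – % activation vs tunicamycin · Technique – luminescence read with Steady-Glo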
Each line names hits and unclear results; the compound was inactive in the other large screens. Shown is part of a subset that was picked to be rich in hits.

COC(=O)c1ccccc1NC(=O)c1cc2ccccc2o1	none (no result: CHOP inhibitor)
COc1cc(/C=C2/CCC/C(=C\c3cc(O)c(OC)c(Cl)c3)C2=O)cc(Cl)c1O	CHOP inhibitor 80
CCOC(=O)CCc1c(C)nc(SCCCn2c(=O)[nH]c3ccccc32)c(C#N)c1C	CHOP inhibitor 83
O=C(NCCOc1ccccc1F)C1CCC(=O)N(CC2CCCCC2)C1 (configuration not stated)	none (no result: CHOP inhibitor)
O=C(Oc1cccc2c(O)cccc12)c1ccccc1	CHOP inhibitor 106
COc1ccccc1-n1c(SCC(=O)Nc2ccc(Br)cc2)nc(O)cc1=O	none
COc1ccc(Cc2noc(-c3ccc(C)cc3)n2)cc1	CHOP inhibitor 87.5
CC1(C)Cc2c(sc(NC(=O)C(=O)NCCCN3CCOCC3)c2C#N)CO1	none (no result: CHOP inhibitor)
CC(NC(=O)CCl)c1ccccc1Br (configuration not stated)	none
CCN(C(=O)CN1C(=O)NC(c2ccccc2)(c2ccc(C)c(C)c2)C1=O)C1CCS(=O)(=O)C1 (configuration not stated)	none (no result: CHOP inhibitor)
O=C(CCl)Nc1cccc(Oc2cnccn2)c1	none (no result: CHOP inhibitor)
CC(=O)c1nn(-c2cccc(Br)c2)cc1C(=O)c1ccccc1	CHOP inhibitor 74
O=c1[nH]c(/C(Cl)=C/c2c(F)cccc2Cl)nc2cc(Cl)ccc12	CHOP inhibitor 78.8
Oc1cc(-n2cccn2)c(O)cc1-n1cccn1	none (no result: 697 NFkB inh, Jurkat NFkB inh, XBP1 UPR activ, CHOP UPR activ)
CCN=C(NCC)SC1CC(=O)N(c2cccc(OC)c2)C1=O (configuration not stated)	none
CCN(c1ccccc1)S(=O)(=O)c1nnc(NC(=O)C(C)(C)C)s1	none (no result: CHOP inhibitor)
Cc1cc(NC(=O)c2ccccc2)c(Cl)cc1N	CHOP inhibitor 72
Cc1ccnc(Nc2nc(-c3sc(C)nc3C)cs2)c1	none (no result: CHOP inhibitor)
COc1ccc(OC)c(NC(=O)c2cc3n(n2)C(C(F)(F)F)CC(c2ccc4c(c2)OCO4)N3)c1 (configuration not stated)	none (no result: CHOP inhibitor)
COc1ccc(-c2cc(C(=O)Nc3cccnc3)c3ccccc3n2)cc1OC	none (no result: CHOP inhibitor)
O=C(NCc1ccccc1Cl)C(=O)NCC(c1ccco1)N1CCOCC1 (configuration not stated)	none
CCC(=O)N1CCc2cc(S(=O)(=O)CCC(=O)NCc3ccccc3OC)ccc21	none (no result: CHOP inhibitor)
O=C(CSc1nc2ccccc2c(=O)n1Cc1ccc(Cl)cc1)NCc1cccs1	CHOP inhibitor 73
CC(C)(C)c1ccc(Cn2c(=N)n(CC(O)c3ccco3)c3ccccc32)cc1 (configuration not stated)	CHOP inhibitor 76
CCOc1ccc(NC(=O)c2sc(NC(C)=O)c(C(=O)OC)c2C)cc1	CHOP inhibitor 73
N#CC1=C(SCC(=O)c2ccccc2)NC2=C(C(=O)CCC2)C1c1ccco1 (configuration not stated)	none
O=C(CSc1ncnc2c1cnn2-c1ccccc1)NCC1CCCO1 (configuration not stated)	none (no result: CHOP inhibitor)
Cn1c(SCC(=O)Nc2cccc(Br)c2)nnc1-c1cc2ccccc2o1	CHOP inhibitor 91
O=C(/C=C1\C(=O)Nc2ccccc21)/C=C1\C(=O)Nc2ccccc21	none (no result: 697 NFkB inh, Jurkat NFkB inh, XBP1 UPR activ, CHOP UPR activ)
CC1CCCC(NC(=O)c2cn(C)c3ccc(S(=O)(=O)N4CCCC4)cc3c2=O)C1C (configuration not stated)	CHOP inhibitor 80
CNC(=S)N=Nc1c(O)[nH]c2ccccc12	none (no result: 697 NFkB inh, Jurkat NFkB inh, XBP1 UPR activ, CHOP UPR activ)
CC1(C)CC(OC(=O)c2ccccc2)CC(C)(C)N1	none
CCCc1cnc(N2CCN(C(=O)c3ccccc3)CC2)nc1	none (no result: CHOP inhibitor)
CC1CC(=O)c2c(cc3c(-c4c(O)cc(O)c5c(O)c6c(cc45)OC(C)CC6=O)c(O)cc(O)c3c2O)O1 (configuration not stated)	CHOP inhibitor 82
O=C(NCc1cccc(Cl)c1)c1cnn2c1NC(c1ccco1)CC2C(F)(F)F (configuration not stated)	CHOP inhibitor 91
O=C(CN1CCN(c2cccc(Cl)c2)CC1)NC1CCCc2ccccc21 (configuration not stated)	none (no result: CHOP inhibitor)
CCOC(=O)c1sc(-c2ccc(Br)cc2)cc1N	CHOP inhibitor 80.8
COc1ccc(S(=O)(=O)Nc2cc(Sc3ncn[nH]3)c(O)c3ccccc23)cc1	none (no result: 697 NFkB inh, Jurkat NFkB inh, XBP1 UPR activ, CHOP UPR activ)
Oc1ccc(N=Nc2ccc(Br)cc2)c(O)c1	none
CCC(=O)N(Cc1ccco1)c1nc(-c2cc(OC)ccc2OC)cs1	CHOP inhibitor 75
CCOc1ccc(NC(=O)CSc2nnc(C3CC3)n2C)cc1S(=O)(=O)N1CCCCC1	none (no result: CHOP inhibitor)
O=C(Nc1ccc(S(=O)(=O)Nc2ccccc2)cc1)C1COc2ccccc2O1 (configuration not stated)	CHOP inhibitor 85
CCCCCCCCNC(=O)/C(C#N)=C/c1ccccc1[N+](=O)[O-]	CHOP inhibitor 94.1
C=C(C)c1cccc(C(C)(C)NC(=O)NC2CCN(Cc3ccccc3)CC2)c1	none (no result: CHOP inhibitor)
COc1ccc(-n2nc(C(=O)Nc3ccc(OC)c(OC)c3)c3c4ccccc4n(C)c3c2=O)cc1	CHOP inhibitor 72
c1ccc(N2CCN(c3ccccc3)C2c2cccnc2)cc1	none
Oc1ccccc1-c1cc(C(F)(F)F)nc(-c2ccccc2)n1	CHOP inhibitor 73
Cc1cccc(C)c1Nc1c(-c2ccccn2)nc2ccccn12	CHOP inhibitor 71
C=C(C)c1cccc(C(C)(C)NC(=O)N(Cc2ccccc2)Cc2ccco2)c1	CHOP inhibitor 82.8
FCCCOc1ccc(-c2nccc(-c3ccc(Cl)cc3)n2)cc1	CHOP inhibitor 77.7
Cc1cc(C)c(C)c(OCCCOc2cccc3cccnc23)c1	CHOP inhibitor 81.3
CCOc1cc(/C=N/NC(=O)c2cc(C)[nH]n2)ccc1OC(=O)c1ccc([N+](=O)[O-])cc1	CHOP inhibitor 79
Cc1ccc(C(c2c(C)nn(-c3ccccc3)c2N)c2c(C)nn(-c3ccccc3)c2N)cc1	none
COc1ccc(/C=N/NC(=O)c2ccoc2C)cc1COc1c(C)cccc1C	CHOP inhibitor 87.7
COC(=O)c1ccc(NC(=O)c2ccccc2C(=O)Nc2ccc(C(=O)OC)cc2)cc1	none (no result: CHOP inhibitor)
CCOC(=O)C1=C(c2ccccc2)N=c2s/c(=C\c3cccc(O)c3)c(=O)n2C1c1cccs1 (configuration not stated)	CHOP inhibitor 90
Cc1ccc(Cn2ccc(NC(=O)c3cc(CC(C)C)on3)n2)cc1	CHOP inhibitor 76.3
COC(=O)c1c(NC(=O)C2CC2)sc2c1CCCC2	CHOP inhibitor 77
COc1cccc(/C=N/n2c(-c3n[nH]c4c3CCC4)n[nH]c2=S)c1OC	none
COc1ccc(-c2nc(C(N)=O)c3[nH]c(=O)n(-c4cccc(Cl)c4)c3n2)cc1OC	CHOP inhibitor 95 (no result: 697 NFkB inh, Jurkat NFkB inh, XBP1 UPR activ, CHOP UPR activ)
